The record followed here is the array DNA melting data of Ke et al. (doi:10.1101/2024.01.08.574731).

The nature of data set [1]: folding enthalpy; higher = less favourable; fluorescence melt of hairpins on a sequencing array, two-state fit. The conditions noted are these: sodium 0.088 M. The gist of the method:
(§1)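 In 50 mM Na-HEPES pH 8.0 containing 25 mM NaCl, hairpins from the library on a sequenced MiSeq flow cell were imaged for Cy3 fluorescence at 2.5 °C steps up to 60 °C, with Cy3 and quencher oligos annealed. After normalisation to pre-quench Cy3 and to control constructs, two-state fits with bootstrapping gave melting temperature and folding enthalpy. Four replicates were combined by inverse-variance weighting, and fitted temperatures were shifted up by 9.35 °C to match UV melts.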

The nature of data set [2]: melting temperature; fluorescence melt of hairpins on a sequencing array, two-state fit, raised by 9.35 °C to match UV melts. The conditions noted are these: sodium 0.088 M. The gist of the method:
as §1

Take GATCTAAAGGTAGATC ((((((....)))))): the folding enthalpy in data set [1] was -18.5 kcal/mol. The Tm in data set [2] worked out at 33.9 °C.
GATCTAAAGTAGATC ((((((...)))))): the folding enthalpy in data set [1] was -22.2 kcal/mol. For the same sequence, the Tm in data set [2] was 37.1 °C.
In the same order, the values of GATCTAAATTAGATC ((((((...)))))) are -21.3 kcal/mol and 37.8 °C.
For GATCTAACCGTAGATC ((((((....)))))), in that order: -25.1 kcal/mol and 38 °C.
As to GATCTAACTCTAGATC ((((((....)))))), the folding enthalpy in data set [1] was -21.1 kcal/mol. For the same sequence, the Tm in data set [2] worked out at 39.6 °C.
For GATCTAACTGTAGATC ((((((....)))))), the folding enthalpy in data set [1] was -24.2 kcal/mol. Further, the Tm in data set [2] stood at 39.1 °C.
For GATCTAAGCCTAGATC ((((((....)))))), in that order: -31.9 kcal/mol and 39.1 °C.
For GATCTAAGGATAGATC ((((((....)))))), in that order: -21.9 kcal/mol and 34 °C.
Regarding GATCTAAGGTAGATC ((((((...)))))), the folding enthalpy in data set [1] was -20.8 kcal/mol. Besides, the Tm in data set [2] is 37.6 °C.
For GATCTAAGTGTAGATC ((((((....)))))), in that order: -28.5 kcal/mol and 39.3 °C.
For GATCTAATCTTAGATC ((((((....)))))), the folding enthalpy in data set [1] is -35.3 kcal/mol. The Tm in data set [2] is 43.6 °C.
For GATCTAATGTAGATC ((((((...)))))), in that order: -25.5 kcal/mol and 36.6 °C.
In the same order, the values of GATCTAATTTTAGATC ((((((....)))))) are -34.2 kcal/mol and 44 °C.
On to GATCTACAAATAGATC ((((((....)))))), for which the folding enthalpy in data set [1] was -25.4 kcal/mol. In addition, in data set [2], the Tm amounted to 36.6 °C.
For GATCTACACCTAGATC ((((((....)))))), in that order: -39.5 kcal/mol and 42.5 °C.
For GATCTACACGTAGATC ((((((....)))))), in that order: -35.6 kcal/mol and 50.5 °C.
Consider GATCTACACTAGATC ((((((...)))))), for which, in data set [1], the folding enthalpy is -20.8 kcal/mol. Further, the Tm in data set [2] is 41.7 °C.
For GATCTACAGCTAGATC ((((((....)))))), in that order: -31.8 kcal/mol and 35.1 °C.
In the case of GATCTACAGGTAGATC ((((((....)))))), the folding enthalpy in data set [1] is -37.6 kcal/mol. Besides, the Tm in data set [2] is 48.8 °C.
In the same order, the values of GATCTACATATAGATC ((((((....)))))) are -35.4 kcal/mol and 40.8 °C.
For GATCTACCACTAGATC ((((((....)))))), in that order: -30.6 kcal/mol and 39.7 °C.
For GATCTACCCATAGATC ((((((....)))))), in that order: -35.8 kcal/mol and 41.4 °C.
As to GATCTACCGTAGATC ((((((...)))))), the folding enthalpy in data set [1] is -31.6 kcal/mol. In addition, the Tm in data set [2] was 39.1 °C.
On to GATCTACGAAAGTATATC (((.(((....))).))), for which the folding enthalpy in data set [1] was -22.4 kcal/mol. Moreover, in data set [2], the Tm stood at 32.5 °C.
Regarding GATCTACTGTTAGATC ((((((....)))))), the folding enthalpy in data set [1] was -32.4 kcal/mol. The Tm in data set [2] is 40.9 °C.
For GATCTACTTTAGATC ((((((...)))))), in that order: -30.1 kcal/mol and 41.7 °C.
On to GATCTAGCCATAGATC ((((((....)))))), for which the folding enthalpy in data set [1] was -41 kcal/mol. The Tm in data set [2] amounted to 49.3 °C.
In the same order, the values of GATCTAGCGATAGATC ((((((....)))))) are -34.7 kcal/mol and 46 °C.
For GATCTAGCGCTAGATC ((((((....)))))), in that order: -45.9 kcal/mol and 53.6 °C.
For GATCTAGCGGTAGATC ((((((....)))))), in that order: -32.2 kcal/mol and 44 °C.
With GATCTAGCTGTAGATC ((((((....)))))), in data set [1], the folding enthalpy was -32.8 kcal/mol. Moreover, the Tm in data set [2] was found to be 39.9 °C.
With GATCTAGGAAACCAGATC (((((.(....).))))), the folding enthalpy in data set [1] was -25.3 kcal/mol. Also, in data set [2], the Tm was 34.6 °C.
GATCTAGGAATAGATC ((((((....)))))): in data set [1], the folding enthalpy is -29.3 kcal/mol. The Tm in data set [2] stood at 42.9 °C.
In the same order, the values of GATCTAGGATAGATC ((((((...)))))) are -32.1 kcal/mol and 48.7 °C.
For the sequence GATCTAGGGATAGATC ((((((....)))))), the folding enthalpy in data set [1] was -30.8 kcal/mol. Also, the Tm in data set [2] is 42.3 °C.
For the sequence GATCTAGGGGTAGATC ((((((....)))))), the folding enthalpy in data set [1] was -30.2 kcal/mol. Also, the Tm in data set [2] amounted to 36.4 °C.
In the same order, the values of GATCTAGGGTAGATC ((((((...)))))) are -22.7 kcal/mol and 36.7 °C.
In the same order, the values of GATCTAGTATAGATC ((((((...)))))) are -41.5 kcal/mol and 49.5 °C.
